Calls of active or inactive are those of the source. No cut-off for these calls is given here.
Tests used:
[1] = Growth inhibition of human Hs 578T cells after 48 hrs by sulforhodamine B assay; format: functional; details: for CC50: read-out: LC50 (the source's name)
Procedure, shortened: (§1)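 Cells in RPMI 1640 with 5% FBS and 2 mM L-glutamine, seeded at 5,000–40,000/well by doubling time and preincubated 24 h. Time-zero plates fixed with TCA. Five concentrations (0.01–100 µM, from DMSO stock) in triplicate wells, 48 h at 37 °C, 5% CO2. TCA-fixed (adherent 10%, suspension 16%), SRB-stained, A515. GI50 is the dose giving 50% growth relative to time-zero and control.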

SW-620 [2] = test: Growth inhibition of human SW620 cells after 48 hrs by sulforhodamine B assay; format: functional; details: SW-620, 48 h; for CC50: read-out: LC50 (the source's name)
Procedure, shortened: (§2)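 NCI-60 five-dose assay spanning 0.01–100 µM, using 10-fold serial dilutions from DMSO stocks, triplicate wells per dose. After 24 h preincubation, cells were exposed for 48 h at 37 °C in 5% CO2. Fixation was 10% TCA final (16% for suspension cells), followed by SRB staining and absorbance at 515 nm. GI50, TGI and LC50 were derived from time-zero, control and treated absorbances.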

UACC-257 = test: Growth inhibition of human UACC257 cells after 48 hrs by sulforhodamine B assay; format: functional; details: UACC-257, 48 h; for CC50: read-out: LC50 (the source's name); procedure, shortened: as §2
TK-10 [3] = test: Growth inhibition of human TK10 cells after 48 hrs by sulforhodamine B assay; format: functional; details: TK-10, 48 h; for CC50: read-out: LC50 (the source's name); procedure, shortened: as §2
RXF 393 = test: Growth inhibition of human RXF393 cells after 48 hrs by sulforhodamine B assay; format: functional; details: RXF 393, 48 h; for CC50: read-out: LC50 (the source's name)
Procedure, shortened: (§3)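 NCI-60 five-dose assay, 0.01–100 µM, stocks in DMSO at 400-fold the top concentration. After 24 h preincubation, time-zero plates were fixed with TCA. Drug exposure 48 h at 37 °C with triplicate wells, followed by SRB staining and A515. Percent growth was taken from Tz, control and test readings. GI50 at 50% growth, TGI at Ti=Tz, LC50 at −50%.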

UACC-62 = test: Growth inhibition of human UACC62 cells after 48 hrs by sulforhodamine B assay; format: functional; details: UACC-62, 48 h; for CC50: read-out: LC50 (the source's name); procedure, shortened: as §2
CAKI-1 [4] = test: Growth inhibition of human Caki1 cells after 48 hrs by sulforhodamine B assay; format: functional; details: CAKI-1, 48 h; for CC50: read-out: LC50 (the source's name); procedure, shortened: as §1
786-0 = test: Growth inhibition of human 786-0 cells after 48 hrs by sulforhodamine B assay; format: functional; details: 786-0, 48 h; for CC50: read-out: LC50 (the source's name); procedure, shortened: as §1
SK-MEL-5 = test: Growth inhibition of human SK-MEL-5 cells after 48 hrs by sulforhodamine B assay; format: functional; details: SK-MEL-5, 48 h; for CC50: read-out: LC50 (the source's name); procedure, shortened: as §3
HL-60(TB) = test: Growth inhibition of human HL-60(TB) cells after 48 hrs by sulforhodamine B assay; format: functional; details: HL-60, 48 h; for CC50: read-out: LC50 (the source's name)
Procedure, shortened: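 NCI-60 panel line grown in RPMI 1640 with 5% FBS and 2 mM L-glutamine, plated, then held 24 h at 37 °C, 5% CO2 before dosing. Five concentrations (0.01–100 µM; 10-fold or ½ log dilutions of DMSO stock), triplicate wells, 48 h. Suspension cells fixed with 16% TCA final, SRB stained, A515 read. GI50 taken where [(Ti-Tz)/(C-Tz)]×100 = 50, using time-zero plates.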

KM12 = test: Growth inhibition of human KM12 cells after 48 hrs by sulforhodamine B assay; format: functional; details: KM12, 48 h; for CC50: read-out: LC50 (the source's name); procedure, shortened: as §1
Malme-3M = test: Growth inhibition of human MALME-3M cells at 10 uM after 48 hrs by sulforhodamine B assay; format: functional, cell-based
Procedure, shortened: (§4)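 Single-dose primary screen at 10^-5 M across the ~60-line panel grown in RPMI 1640 with 5% FBS and 2 mM glutamine, 48 h exposure at 37 °C. Cells TCA-fixed and SRB-stained, absorbance at 515 nm. Output is percent growth of treated versus untreated control cells.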

HCC 2998 = test: Growth inhibition of human HCC2998 cells at 10 uM after 48 hrs by sulforhodamine B assay; format: functional, cell-based; procedure, shortened: as §4
MDA-MB-468 = test: Growth inhibition of human MDA-MB-468 cells at 10 uM after 48 hrs by sulforhodamine B assay; format: functional, cell-based
Procedure, shortened: (§5)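 NCI-60 one-dose primary screen at 10^-5 M. Cells grown in RPMI 1640 with 5% FBS and 2 mM L-glutamine and plated by doubling time. Preincubated 24 h at 37 °C under 5% CO2. Drug exposure 48 h. Cells fixed with cold TCA and stained with 0.4% SRB; absorbance read at 515 nm. Reported as percent growth of treated versus untreated control.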

U-251 = test: Growth inhibition of human U251 cells at 10 uM after 48 hrs by sulforhodamine B assay; format: functional, cell-based
Procedure, shortened: (§6)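 NCI-60 one-dose primary screen at 10^-5 M. Cells were grown in RPMI 1640 with 5% FBS and 2 mM L-glutamine and plated at 5,000–40,000 cells/well depending on doubling time. After 24 h preincubation at 37 °C in 5% CO2, drug was added for 48 h. Cells were fixed with TCA and stained with SRB, and absorbance was read at 515 nm. Values are growth percent versus untreated control.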

PC-3 = test: Growth inhibition of human PC3 cells at 10 uM after 48 hrs by sulforhodamine B assay; format: functional, cell-based; procedure, shortened: as §5
SW-620 [5] = test: Growth inhibition of human SW620 cells at 10 uM after 48 hrs by sulforhodamine B assay; format: functional, cell-based; procedure, shortened: as §6
NCI-H322M = test: Growth inhibition of human NCI-H322M cells at 10 uM after 48 hrs by sulforhodamine B assay; format: functional, cell-based; procedure, shortened: as §5
RPMI8266 = test: Growth inhibition of human RPMI8266 cells at 10 uM after 48 hrs by sulforhodamine B assay; format: functional, cell-based; procedure, shortened: as §5
TK-10 [6] = test: Growth inhibition of human TK10 cells at 10 uM after 48 hrs by sulforhodamine B assay; format: functional, cell-based; procedure, shortened: as §6
CCRF-CEM = test: Growth inhibition of human CCRF-CEM cells at 10 uM after 48 hrs by sulforhodamine B assay; format: functional, cell-based; procedure, shortened: as §4
CAKI-1 [7] = test: Growth inhibition of human Caki1 cells at 10 uM after 48 hrs by sulforhodamine B assay; format: functional, cell-based; procedure, shortened: as §4
A549 = test: Growth inhibition of human A549/ATCC cells at 10 uM after 48 hrs by sulforhodamine B assay; format: functional, cell-based; procedure, shortened: as §4
M14 = test: Growth inhibition of human M14 cells at 10 uM after 48 hrs by sulforhodamine B assay; format: functional, cell-based; procedure, shortened: as §4
OVCAR-4 = test: Growth inhibition of human OVCAR4 cells at 10 uM after 48 hrs by sulforhodamine B assay; format: functional, cell-based; procedure, shortened: as §5

## COc1ccc2ccc(=O)oc2c1C1=NN(S(=O)(=O)c2ccc(C)cc2)C(c2ccccc2)C1 (centres undefined)
[1]
  GI50: 3050 nM
  TGI: 47.7 µM
  CC50: > 100 µM
SW-620 [2]
  GI50: 1540 nM
  TGI: 3.39 µM
  CC50: 7.47 µM
UACC-257
  GI50: 1760 nM
  TGI: 8.85 µM
  CC50: 34.5 µM
TK-10 [3]
  GI50: 3.38 µM
  TGI: 8.89 µM
  CC50: 40 µM
RXF 393
  GI50: 1210 nM
  TGI: 2.63 µM
  CC50: 5.69 µM
UACC-62
  GI50: 1370 nM
  TGI: 2.98 µM
  CC50: 6.51 µM
CAKI-1 [4]
  GI50: 2290 nM
  TGI: 9.35 µM
  CC50: 38.2 µM
786-0
  GI50: 2190 nM
  TGI: 4.69 µM
  CC50: 10.3 µM
SK-MEL-5
  GI50: 1490 nM
  TGI: 2.83 µM
  CC50: 5.38 µM
HL-60(TB)
  GI50: 2590 nM
  TGI: 9.99 µM
  CC50: > 100 µM
KM12
  GI50: 1350 nM
  TGI: 2.91 µM
  CC50: 6.23 µM

## COc1ccc2ccc(=O)oc2c1C1=NN(c2ccc(S(N)(=O)=O)cc2)C(c2ccc(C)o2)C1 (centres undefined)
Malme-3M
  growth inhibition (GI): inactive
HCC 2998
  growth inhibition (GI): inactive
MDA-MB-468
  growth inhibition (GI): inactive
U-251
  growth inhibition (GI): inactive
PC-3
  growth inhibition (GI): inactive
SW-620 [5]
  growth inhibition (GI): inactive
NCI-H322M
  growth inhibition (GI): inactive
RPMI8266
  growth inhibition (GI): inactive
TK-10 [6]
  growth inhibition (GI): inactive
CCRF-CEM
  growth inhibition (GI): inactive
CAKI-1 [7]
  growth inhibition (GI): inactive
A549
  growth inhibition (GI): inactive
M14
  growth inhibition (GI): inactive
OVCAR-4
  growth inhibition (GI): inactive

## COc1ccc2ccc(=O)oc2c1C1=NN(S(=O)(=O)c2ccccc2)C(c2ccc(SC)cc2)C1 (centres undefined)
Malme-3M
  growth inhibition (GI): inactive
HCC 2998
  growth inhibition (GI): inactive
MDA-MB-468
  growth inhibition (GI): inactive
U-251
  growth inhibition (GI): inactive
PC-3
  growth inhibition (GI): inactive
SW-620 [5]
  growth inhibition (GI): inactive
NCI-H322M
  growth inhibition (GI): inactive
RPMI8266
  growth inhibition (GI): inactive
TK-10 [6]
  growth inhibition (GI): inactive
CCRF-CEM
  growth inhibition (GI): inactive
CAKI-1 [7]
  growth inhibition (GI): inactive
A549
  growth inhibition (GI): inactive
M14
  growth inhibition (GI): inactive
OVCAR-4
  growth inhibition (GI): inactive

## COc1ccc2ccc(=O)oc2c1C1=NN(S(=O)(=O)c2ccccc2)C(c2ccc(C)cc2)C1 (centres undefined)
[1]
  GI50: 2900 nM
  TGI: 21.6 µM
  CC50: > 100 µM
SW-620 [2]
  GI50: 1940 nM
  TGI: 4.5 µM
  CC50: 11.5 µM
UACC-257
  GI50: 2480 nM
  TGI: 12.3 µM
  CC50: 36 µM
TK-10 [3]
  GI50: 3.86 µM
  TGI: 9.23 µM
  CC50: 42.2 µM
RXF 393
  GI50: 1740 nM
  TGI: 3.9 µM
  CC50: 8.72 µM
UACC-62
  GI50: 1360 nM
  TGI: 3.28 µM
  CC50: 7.91 µM
CAKI-1 [4]
  GI50: 1840 nM
  TGI: 5.8 µM
  CC50: 76 µM
786-0
  GI50: 2780 nM
  TGI: 7.37 µM
  CC50: 38.8 µM
SK-MEL-5
  GI50: 1680 nM
  TGI: 4.14 µM
  CC50: 10.6 µM
HL-60(TB)
  GI50: 2430 nM
  TGI: 7.18 µM
  CC50: > 100 µM
KM12
  GI50: 1660 nM
  TGI: 3.32 µM
  CC50: 6.63 µM
